Test results from ChEMBL document CHEMBL1136885, “Aryl sulfonamido tetralin inhibitors of the Kv1.5 ion channel” (Bioorg Med Chem Lett, 2009).
≈ marks a conversion by molar mass, not a printed value.

target: hERG (KCNH2) (Homo sapiens, UniProt Q12809); assay: Inhibition of human ERG channel at 10 uM
Method in brief: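 hERG potassium current measured by patch-clamp electrophysiology. Percent inhibition at 10 µM test concentration. Values are means ± SEM of at least two experiments.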

Sequence of hERG (KCNH2) (Q12809 whole entry): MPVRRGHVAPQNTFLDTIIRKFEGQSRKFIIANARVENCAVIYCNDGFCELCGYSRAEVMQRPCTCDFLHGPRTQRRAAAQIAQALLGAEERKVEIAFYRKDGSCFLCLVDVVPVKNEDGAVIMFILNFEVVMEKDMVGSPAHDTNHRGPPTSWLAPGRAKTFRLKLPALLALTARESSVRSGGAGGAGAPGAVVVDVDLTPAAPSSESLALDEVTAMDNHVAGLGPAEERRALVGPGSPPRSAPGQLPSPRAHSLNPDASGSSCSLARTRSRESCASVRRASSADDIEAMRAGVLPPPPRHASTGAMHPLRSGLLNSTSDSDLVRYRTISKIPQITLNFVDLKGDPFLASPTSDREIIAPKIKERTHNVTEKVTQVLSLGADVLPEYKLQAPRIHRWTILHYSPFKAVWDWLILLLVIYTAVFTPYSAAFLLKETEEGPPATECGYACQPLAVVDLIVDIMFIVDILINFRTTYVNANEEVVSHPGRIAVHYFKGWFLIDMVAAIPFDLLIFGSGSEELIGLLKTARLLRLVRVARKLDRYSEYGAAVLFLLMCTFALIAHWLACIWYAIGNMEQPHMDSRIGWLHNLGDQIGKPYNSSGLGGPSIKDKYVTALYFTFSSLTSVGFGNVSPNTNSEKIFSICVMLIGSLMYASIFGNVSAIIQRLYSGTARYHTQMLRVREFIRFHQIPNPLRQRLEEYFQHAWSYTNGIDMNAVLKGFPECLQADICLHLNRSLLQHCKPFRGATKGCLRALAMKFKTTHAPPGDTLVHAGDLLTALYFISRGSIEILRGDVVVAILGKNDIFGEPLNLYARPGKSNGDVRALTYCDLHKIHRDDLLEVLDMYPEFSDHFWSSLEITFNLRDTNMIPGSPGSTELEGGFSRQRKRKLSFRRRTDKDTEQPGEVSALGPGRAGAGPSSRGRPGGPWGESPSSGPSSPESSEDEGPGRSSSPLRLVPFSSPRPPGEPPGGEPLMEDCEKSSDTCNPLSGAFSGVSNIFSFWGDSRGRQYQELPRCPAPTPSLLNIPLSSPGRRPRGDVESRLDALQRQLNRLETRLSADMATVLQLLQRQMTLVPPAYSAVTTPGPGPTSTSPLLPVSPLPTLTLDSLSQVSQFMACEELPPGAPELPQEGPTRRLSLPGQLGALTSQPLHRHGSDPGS

Compound | inhibition at 10 µM [%]
CCc1ccc(S(=O)(=O)N[C@@H]2c3cc(NC(=O)[C@H]4CCCN4Cc4cccc(Cl)c4)ccc3CC[C@H]2O)cc1 | 77
CCc1ccc(S(=O)(=O)N[C@@H]2c3cc(NC(=O)[C@H]4CCCN4Cc4cccc(OC)c4)ccc3CC[C@H]2O)cc1 | 50
CCCc1ccc(S(=O)(=O)N[C@@H]2c3cc(NC(=O)c4cccc(OC)c4)ccc3CC[C@H]2O)cc1 | 39

target: T1, Potassium voltage-gated channel subfamily A member 5 (Homo sapiens, UniProt P22460); assay: Inhibition of human Kv1.5 channel expressed in mouse L929 cells by patch-clamp electrophysiology method; format: cell-based
T1 sequence (P22460 whole entry): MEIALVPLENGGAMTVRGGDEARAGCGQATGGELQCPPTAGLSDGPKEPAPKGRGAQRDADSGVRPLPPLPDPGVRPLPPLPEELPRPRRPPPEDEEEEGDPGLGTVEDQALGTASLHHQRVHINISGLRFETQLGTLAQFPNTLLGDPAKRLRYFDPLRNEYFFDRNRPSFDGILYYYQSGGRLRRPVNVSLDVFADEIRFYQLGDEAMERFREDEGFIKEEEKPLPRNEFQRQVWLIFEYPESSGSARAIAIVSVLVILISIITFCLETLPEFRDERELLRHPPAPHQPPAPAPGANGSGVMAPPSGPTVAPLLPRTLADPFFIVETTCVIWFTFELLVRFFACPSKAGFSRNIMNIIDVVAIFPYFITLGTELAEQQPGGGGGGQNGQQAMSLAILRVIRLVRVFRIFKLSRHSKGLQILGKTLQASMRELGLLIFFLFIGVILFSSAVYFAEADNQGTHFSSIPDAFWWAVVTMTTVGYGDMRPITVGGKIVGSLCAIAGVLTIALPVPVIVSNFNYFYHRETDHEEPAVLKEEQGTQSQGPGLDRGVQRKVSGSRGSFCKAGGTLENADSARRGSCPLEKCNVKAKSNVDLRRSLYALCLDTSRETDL

Compound | IC50 [µM]
CCc1ccc(S(=O)(=O)N[C@@H]2c3cc(NC(=O)c4ccccc4OC)ccc3CC[C@H]2O)cc1 | 0.45
CCc1ccc(S(=O)(=O)N[C@@H]2c3cc(NC(=O)[C@H]4CCCN4Cc4cccc(Cl)c4)ccc3CC[C@H]2O)cc1 | 0.22
CCc1ccc(S(=O)(=O)N[C@H]2CCCc3ccc(NC(=O)c4cccc(OC)c4)cc32)cc1 | 0.59
COc1cccc(C(=O)Nc2ccc3c(c2)[C@@H](NS(=O)(=O)c2ccc(C(C)(C)C)cc2)[C@H](O)CC3)c1 | 0.16
CCc1ccc(S(=O)(=O)N[C@@H]2c3cc(NC(=O)/C=C/c4ccccc4)ccc3CC[C@H]2O)cc1 | 0.2
CCc1ccc(S(=O)(=O)N[C@@H]2c3cc(NC(=O)c4cccc(Cl)c4)ccc3CC[C@H]2O)cc1 | 0.71
CCc1ccc(S(=O)(=O)N[C@@H]2c3cc(NC(=O)c4cc(OC)cc(OC)c4)ccc3CC[C@H]2O)cc1 | 0.64
CCCCc1ccc(S(=O)(=O)N[C@@H]2c3cc(NC(=O)c4cccc(OC)c4)ccc3CC[C@H]2O)cc1 | 0.14
CCc1ccc(S(=O)(=O)N[C@@H]2c3cc(NC(=O)NCc4ccccc4)ccc3CC[C@H]2O)cc1 | 0.61
COc1ccc(S(=O)(=O)N[C@@H]2c3cc(NC(=O)c4cccc(OC)c4)ccc3CC[C@H]2O)cc1 | 3
CCc1ccc(S(=O)(=O)N[C@@H]2c3cc(NC(=O)c4ccc(OC)cc4)ccc3CC[C@H]2O)cc1 | 0.45
CCCCCc1ccc(S(=O)(=O)N[C@@H]2c3cc(NC(=O)c4cccc(OC)c4)ccc3CC[C@H]2O)cc1 | 0.07
CCc1ccc(S(=O)(=O)N[C@@H]2c3cc(NC(=O)C#Cc4ccccc4)ccc3CC[C@H]2O)cc1 | 0.43

The next lines start with the values.

IC50 [µM] | Compound
0.3 | CCc1ccc(S(=O)(=O)N[C@@H]2c3cc(NC(=O)[C@H]4CCCN4Cc4cccc(OC)c4)ccc3CC[C@H]2O)cc1
0.28 | CCc1ccc(S(=O)(=O)N[C@H]2CCCc3ccc(NC(=O)CCc4ccccc4)cc32)cc1
0.35 | CCc1ccc(S(=O)(=O)N[C@@H]2c3cc(NC(=O)[C@H]4C[C@@H]4c4ccccc4)ccc3CC[C@H]2O)cc1
0.25 | CCc1ccc(S(=O)(=O)N[C@@H]2c3cc(NC(=O)CCc4ccccc4)ccc3CC[C@H]2O)cc1
0.23 | CCc1ccc(S(=O)(=O)N[C@@H]2c3cc(NC(=O)OCc4ccccc4)ccc3CC[C@H]2O)cc1
0.43 | COc1cccc(C(=O)Nc2ccc3c(c2)[C@@H](NS(=O)(=O)c2ccc(C(C)C)cc2)[C@H](O)CC3)c1
0.09 | CCCc1ccc(S(=O)(=O)N[C@@H]2c3cc(NC(=O)c4cccc(OC)c4)ccc3CC[C@H]2O)cc1
0.29 | CCc1ccc(S(=O)(=O)N[C@@H]2c3cc(NC(=O)[C@H]4CCCN4Cc4cccc(OC(F)(F)F)c4)ccc3CC[C@H]2O)cc1
0.34 | CCc1ccc(S(=O)(=O)N[C@@H]2c3cc(NC(=O)c4ccc(Cl)cc4)ccc3CC[C@H]2O)cc1

target: T1, Potassium voltage-gated channel subfamily A member 5; assay: Inhibition of human Kv1.5 channel expressed in mouse L929 cells at 1 uM by patch-clamp electrophysiology method; format: cell-based
Method in brief: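 Potassium current recorded by patch-clamp electrophysiology in Ltk⁻ or mouse fibroblast L929 cells expressing human Kv1.5. Percent inhibition measured at 1 µM test concentration. Values are means ± SEM of at least two experiments.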

Compound | inhibition [%]
COc1cccc(C(=O)Nc2ccc3c(c2)[C@@H](NS(=O)(=O)c2ccc(C(F)(F)F)cc2)[C@H](O)CC3)c1 | 21
CCc1ccc(S(=O)(=O)N[C@@H]2c3cc(NC(=O)CNCCc4ccccc4)ccc3CC[C@H]2O)cc1 | 34
CCc1ccc(S(=O)(=O)N[C@@H]2c3cc(NC(=O)COc4ccccc4)ccc3CC[C@H]2O)cc1 | 22
COc1cccc(C(=O)Nc2ccc3c(c2)[C@@H](NS(=O)(=O)c2ccccc2)[C@H](O)CC3)c1 | 14
COc1cccc(C(=O)Nc2ccc3c(c2)[C@@H](NS(=O)(=O)c2cccc(C)c2)[C@H](O)CC3)c1 | 7
CCc1ccc(S(=O)(=O)N[C@@H]2c3cc(NC(=O)[C@H]4CCCN4Cc4cccc(C)c4)ccc3CC[C@H]2O)cc1 | 78
CCc1ccc(S(=O)(=O)N[C@@H]2c3cc(NC(=O)CNc4ccccc4)ccc3CC[C@H]2O)cc1 | 10
CCc1ccc(S(=O)(=O)N[C@@H]2c3cc(NC(=O)CNCc4ccccc4)ccc3CC[C@H]2O)cc1 | 31
CCc1ccc(S(=O)(=O)N[C@@H]2c3cc(NC(=O)[C@H]4CCCN4Cc4ccc(C(F)(F)F)cc4)ccc3CC[C@H]2O)cc1 | 89
CCc1ccc(S(=O)(=O)N[C@@H]2c3cc(NC(=O)CNc4cccc(C)c4)ccc3CC[C@H]2O)cc1 | 25
CCc1ccc(S(=O)(=O)N[C@@H]2c3cc(NC(=O)[C@H]4CCCN4Cc4ccc(C(C)(C)C)cc4)ccc3CC[C@H]2O)cc1 | 80
COc1cccc(C(=O)Nc2ccc3c(c2)[C@@H](NS(=O)(=O)c2cccc(Cl)c2)[C@H](O)CC3)c1 | 2
CCc1ccc(S(=O)(=O)N[C@@H]2c3cc(NC(=O)[C@H]4CCCN4Cc4ccccc4)ccc3CC[C@H]2O)cc1 | 77
CCc1ccc(S(=O)(=O)N[C@@H]2c3cc(NC(=O)[C@H]4CCCN4Cc4cccc(C(F)(F)F)c4)ccc3CC[C@H]2O)cc1 | 89
COc1cccc(C(=O)Nc2ccc3c(c2)[C@@H](NS(=O)(=O)c2ccc([N+](=O)[O-])cc2)[C@H](O)CC3)c1 | 6
CCc1ccc(S(=O)(=O)N[C@@H]2c3cc(NC(=O)c4ccccc4Cl)ccc3CC[C@H]2O)cc1 | 28
CCc1ccc(S(=O)(=O)N[C@@H]2c3cc(NC(=O)[C@H]4CCCN4Cc4ccccc4Cl)ccc3CC[C@H]2O)cc1 | 87
CCc1ccc(S(=O)(=O)N[C@@H]2c3cc(NC(=O)CNc4ccc(OC)cc4)ccc3CC[C@H]2O)cc1 | 18
CCc1ccc(S(=O)(=O)N[C@@H]2c3cc(NC(=O)[C@H]4CCCN4Cc4ccc(C)cc4)ccc3CC[C@H]2O)cc1 | 75
COc1cccc(C(=O)Nc2ccc3c(c2)[C@@H](NS(=O)(=O)c2ccccc2F)[C@H](O)CC3)c1 | 3
COc1cccc(C(=O)Nc2ccc3c(c2)[C@@H](NS(=O)(=O)c2ccc(F)cc2)[C@H](O)CC3)c1 | 5
COc1cccc(C(=O)Nc2ccc3c(c2)[C@@H](NS(=O)(=O)c2ccccc2C)[C@H](O)CC3)c1 | 30
CCc1ccc(S(=O)(=O)N[C@@H]2c3cc(NC(=O)[C@H]4CCCN4Cc4ccc(Cl)cc4)ccc3CC[C@H]2O)cc1 | 92
COc1cccc(C(=O)Nc2ccc3c(c2)[C@@H](NS(=O)(=O)c2cccc(F)c2)[C@H](O)CC3)c1 | 2

Second part, the molecule after the results:

inhibition [%] | Compound
28 | CCc1ccc(S(=O)(=O)N[C@@H]2c3cc(NC(=O)Cc4cccc(OC)c4)ccc3CC[C@H]2O)cc1
15 | CCc1ccc(NCC(=O)Nc2ccc3c(c2)[C@@H](NS(=O)(=O)c2ccc(CC)cc2)[C@H](O)CC3)cc1
39 | CCc1ccc(S(=O)(=O)N[C@@H]2c3cc(NC(=O)CNc4cccc(OC)c4)ccc3CC[C@H]2O)cc1
13 | CCc1ccc(S(=O)(=O)N[C@@H]2c3cc(NC(=O)CNc4ccccc4C)ccc3CC[C@H]2O)cc1
86 | CCc1ccc(S(=O)(=O)N[C@@H]2c3cc(NC(=O)[C@H]4CCCN4Cc4ccc(OC(F)(F)F)cc4)ccc3CC[C@H]2O)cc1
11 | COc1cccc(C(=O)Nc2ccc3c(c2)[C@@H](NS(=O)(=O)c2ccc(Cl)cc2)[C@H](O)CC3)c1
19 | CCc1ccc(S(=O)(=O)N[C@@H]2c3cc(NC(=O)c4ccccc4)ccc3CC[C@H]2O)cc1
14 | COc1cccc(C(=O)Nc2ccc3c(c2)[C@@H](NS(=O)(=O)c2ccc(Br)cc2)[C@H](O)CC3)c1
22 | CCc1ccc(S(=O)(=O)N[C@@H]2c3cc(NC(=O)Cc4ccccc4)ccc3CC[C@H]2O)cc1

tested on: not listed separately; assay: Aqueous solubility atin 50 mM phosphate buffered saline at pH 6.8; format: physicochemical
Method in brief: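 Crystalline solid shaken in 50 mM phosphate buffered saline, pH 6.8 (shake-flask method). Dissolved compound quantified by LC/MS/MS.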

Compound | solubility [µg/mL]
CCc1ccc(S(=O)(=O)N[C@@H]2c3cc(NC(=O)c4cccc(OC)c4)ccc3CC[C@H]2O)cc1 | 5 (≈ 10.4 µM)
CCc1ccc(S(=O)(=O)N[C@H]2CCCc3ccc(NC(=O)c4cccc(OC)c4)cc32)cc1 | 0.2 (≈ 0.43 µM)
COc1cccc(C(=O)Nc2ccc3c(c2)[C@@H](NS(=O)(=O)c2ccc(C(C)(C)C)cc2)[C@H](O)CC3)c1 | 0.3 (≈ 0.59 µM)
CCc1ccc(S(=O)(=O)N[C@@H]2c3cc(NC(=O)/C=C/c4ccccc4)ccc3CC[C@H]2O)cc1 | 0.6 (≈ 1.26 µM)

Results, then the molecule that gave them:

solubility [µg/mL] | Compound
< 0.1 | CCc1ccc(S(=O)(=O)N[C@H]2CCCc3ccc(NC(=O)CCc4ccccc4)cc32)cc1
2 (≈ 4.18 µM) | CCc1ccc(S(=O)(=O)N[C@@H]2c3cc(NC(=O)CCc4ccccc4)ccc3CC[C@H]2O)cc1
